Measured values published in ChEMBL document CHEMBL1153019, “Lignans with anti-HIV activity from Schisandra propinqua var. sinensis” (J Nat Prod, 2009).

How the values were obtained:
[1] = Cytotoxicity against human C8166 cells by MTT assay; type: cell-based
Outline: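 MTT read-out of C8166 cell viability, run in parallel with the anti-HIV-1 cytopathic-effect assay. AZT served as positive control, and CC50 was derived.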

[2] = system: Human immunodeficiency virus 1; test: Antiviral activity against HIV1 3B in human C8166 cells assessed as inhibition of virus-induced cytopathogenicity; type: functional, organism-based; settings: Human immunodeficiency virus 1, 3B
Outline: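 HIV-1 cytopathic-effect inhibition in C8166 cells, run in parallel with the cytotoxicity test. AZT served as positive control, and EC50 was the read-out.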

[3] = Selectivity index, ratio of CC50 for human C8166 cells to EC50 for HIV1 3B; type: toxicity, cell-based; settings: read-out: Ratio CC50/EC50

SMILES	EC50 [2] [µM]	CC50 [1] [µM]	selectivity ratio [3]
C/C=C(\C)C(=O)O[C@H]1c2cc(OC)c(OC)c(OC)c2-c2c(cc3c(c2OC)OCO3)[C@H](OC(=O)/C=C/c2ccccc2)[C@H](C)[C@]1(C)O	7.9	> 200	> 25.2
COc1cc(C[C@@H](C)[C@@H](C)Cc2ccc(OC)c(OC)c2)ccc1O	2.9	17.2	5.8
COc1cc2c(cc1O)C[C@@H](C)[C@@H](C)[C@@H]2c1ccc(OC)c(OC)c1	4.5	30	6.7
COc1cc2c(c(OC)c1OC)-c1c(cc3c(c1OC)OCO3)[C@H](OC(=O)c1ccccc1)[C@H](C)[C@](C)(O)[C@H]2OC(=O)c1ccccc1	22.9	> 200	> 8.7
CCCCCC(=O)O[C@H]1c2cc3c(c(OC)c2-c2c(cc(OC)c(OC)c2OC)[C@H](OC(=O)c2ccccc2)[C@@](C)(O)[C@H]1C)OCO3	28.7	119	4.1
COc1cc(C[C@@H](C)[C@@H](C)Cc2ccc(O)c(OC)c2)ccc1O [MESODIHYDROGUAIARETIC ACID]	4	24.9	6.2
C/C=C(\C)C(=O)O[C@H]1c2cc(OC)c(OC)c(OC)c2-c2c(cc3c(c2OC)OCO3)[C@H](OC(=O)c2ccccc2)[C@H](C)[C@H]1C	15.4	78.2	5.1
COc1ccc([C@H]2O[C@@H](c3ccc(OC)c(OC)c3)[C@H](C)[C@@H]2C)cc1OC [GALGRAVIN]	7.7	43.4	5.6
COc1ccc([C@H]2O[C@H](c3ccc4c(c3)OCO4)[C@@H](C)[C@H]2C)cc1OC	15.5	104	6.7
C/C=C(/C)C(=O)O[C@H]1c2cc(OC)c(OC)c(OC)c2-c2c(cc3c(c2OC)OCO3)[C@H](OC(C)=O)[C@H](C)[C@@H]1C [INTERIOTHERIN C]	9.9	> 200	> 20.2

Continued, in another order:

EC50 [2] [µM]	SMILES	CC50 [1] [µM]	selectivity ratio [3]
29.8	CC[C@H](C)C(=O)Oc1c(OC)c(OC)cc2c1-c1c(cc(OC)c(OC)c1OC)[C@H](O)[C@H](C)[C@H](C)C2 [TIEGUSANIN A]	> 200	> 6.7
9.4	COc1ccc(CC(C)C(C)Cc2cc(OC)c(OC)c(OC)c2)cc1OC (stereo not drawn) [TIEGUSANIN N]	24.5	2.6
6.8	COc1ccc([C@@H]2O[C@H](c3ccc4c(c3)OCO4)[C@@H](C)[C@@H]2C)cc1O	19.9	2.9
51.4	COc1cc2c(c(OC)c1OC)-c1c(cc3c(c1OC)OCO3)[C@H](OC(=O)c1ccccc1)[C@H](C)[C@](C)(O)[C@H]2OC(=O)/C=C/c1ccccc1	> 200	> 3.9
15.7	C/C=C(\C)C(=O)Oc1c(OC)c(OC)cc2c1-c1c(cc(OC)c(OC)c1OC)[C@H](O)[C@H](C)[C@H](C)C2 [METHYL SCHISANTHERIN F]	> 200	> 12.7
20.4	COc1cc2c(c(OC)c1OC)-c1c(cc3c(c1OC)OCO3)C(=O)[C@@H](C)[C@@H](C)C2	> 200	> 9.8
18.5	COc1cc2c(c(OC)c1OC)-c1c(cc(OC)c(OC)c1OC(=O)c1ccccc1)[C@H](O)[C@H](C)[C@H](C)C2 [TIEGUSANIN C]	> 200	> 10.8
79.1	COc1cc2c(c(OC)c1OC)-c1c(cc3c(c1OC)OCO3)[C@H](OC(C)=O)[C@H](C)[C@H](C)C2 [KADSURIN]	> 200	> 2.5
7.3	COc1c(O)cc2c(c1OC)-c1c(cc3c(c1OC)OCO3)C[C@@H](C)[C@@H](C)[C@H]2OC(=O)/C=C/c1ccccc1 [TIEGUSANIN L]	74.1	10.2
0.00195	Cc1cn([C@H]2C[C@H](N=[N+]=[N-])[C@@H](CO)O2)c(=O)[nH]c1=O [ZIDOVUDINE]	> 1000	> 500000
14.8	COc1ccc(C[C@@H](C)[C@@H](C)Cc2ccc(OC)c(OC)c2)cc1OC [TERAMEPROCOL]	28.8	2
